Tested on: MS2 coat protein
Experiment: apparent Kd, MS2 coat protein; higher = weaker binding; RNA-MaP array; FMN 200 µM where present
Summary of the method: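 On Illumina sequencing-chip clusters, designs were transcribed by stalled E. coli RNA polymerase and titrated with SNAP-549-labelled MS2 coat protein (0.7 or 1.5 nM, doubling to 3 µM), without and then with constant ligand, in 100 mM Tris-HCl pH 7.5, 80 mM KCl, 4 mM MgCl2, BSA, DTT, yeast tRNA and Tween-20. Apparent Kd is the median of filtered per-cluster curve fits to green signal normalised to red-channel RNA signal and control-cluster median Fmax.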

[1] = designed as: ON switch for flavin mononucleotide, no ligand
[2] = ligand present: flavin mononucleotide, designed as: ON switch for flavin mononucleotide
[3] = designed as: OFF switch for flavin mononucleotide, no ligand
[4] = ligand present: flavin mononucleotide, designed as: OFF switch for flavin mononucleotide

Sequence | apparent Kd [1] | apparent Kd [2] | apparent Kd [3] | apparent Kd [4]
AAAAAAAAAACUGAGGAUAUGAAAUAAUAGACAUGAGGAUCACCCAUGUUUUCGGUCGAAAAAAUGCAGAAGGCAGAAAAAAAAAA | 31.6 nM | 29.1 nM | – | –
AAAAAACAUGAGGAUCACCCAUGUCAGGAUAUCUGUAUUCAAUCCUCGGAUUGAAUACAGAGAAGGGACAUGGA | – | – | 42 nM | 22.8 nM
AAAAAACAUGAGGAUCACCCAUGUCGAAAGACAUGAGGAUAUGUACAGACUUCGGUCUGUACAGAAGGCAUGUCUU | 37.3 nM | 15.2 nM | – | –
AAAAAACAUGAGGAUCACCCAUGUGAGGAUAUCCUGGUUGAAAAAAAAAAAACAACCAGGAGAAGGCACAAAAA | – | – | 88.4 nM | 132 nM
AAAAAACAUGAGGAUCACCCAUGUGAGGAUAUCGUGCAGAAAAAAAAAAAAAACUGCACGAGAAGGCACAUGAA | – | – | 237 nM | 460 nM
AAAAAGACAGGAUAUACAUGAGGAUCACCCAUGUGAAAAAAAAAAAAAAAAAAAAAGUGUAGAAGGGUCAAAAA | – | – | 48.9 nM | 35.4 nM
AAAAAGUGAGGAUAUACAUGAAAAAAAAAAAAAAAAAAAAAACAUGAGGAUCACCCAUGUAGAAGGCGCAAAAA | – | – | 55.1 nM | 45.7 nM
AAAAAUAGAGGAUAUACAUGAAAAAAAAAAAAAAAAAAAAAACAUGAGGAUCACCCAUGUAGAAGGCUAAAAAA | – | – | 45.3 nM | 30.3 nM
AAAAAUGGAGGAUAUACAUGAGGAUCACCCAUGUGUGGCUAUACUAUGUGCUCGUCAGGUAGAAGGCCAAAAAA | – | – | 31.2 nM | 59.2 nM
AAAACAGCGCGUCCCGCGCCAACUACAGAAGGCCAACAUGAGGAUCACCCAUGUACAAACUAGAUGGAGGAUAUGUAGGUUCUA | 6.35 nM | 4.5 nM | – | –
AAAACAUGAGGAUCACCCAUGUAAAGAACGGUUAAUAGAUCUGAGGAUAUACUAGAAUUUAGGUAGUAGAAGGCAGUGGGUACA | 35 nM | 26.2 nM | – | –
AAAACAUGAGGAUCACCCAUGUAAAGAUCGGUUAAUAAAAGUGAGGAUAUACUAAAUUUUAUAUAGUAGAAGGCACUGGGUACA | 22.9 nM | 30.1 nM | – | –
AAAACAUGAGGAUCACCCAUGUAAAGAUCGGUUAAUAGAGGUGAGGAUAUACGAACUUAAAGGUGGUAGAAGGCACUGGGUACA | 71.6 nM | 53.3 nM | – | –
AAAACAUGAGGAUCACCCAUGUUAAGAUCGGUUAAUAGAAGUGAGGAUAUACGAAGUUAAAGCUGGUAGAAGGCACUGGGUACA | 29.2 nM | 26.5 nM | – | –
AAAACCUCAUGAGGAUAUCCAACAUGAGGAUCACCCAUGUUAGUCUCAGUACUAGGUACUUGAGAGGAGAAGGCAUGCCAGGGC | 123 nM | 36.2 nM | – | –
AAAACGUGAGGAUAUCCAAUAUAUGACAUGAGGAUCACCCAUGUUUCCACUCGUACCUCCGGAGAAGGCACUUUUU | – | – | 54.6 nM | 44.9 nM
AAAACUGGAGGAUAUACAUGAGGAUCACCCAUGUGUGGGUAUACUGUGUCGGCGUCAGGUAGAAGGCCACAAAA | – | – | 108 nM | 88.7 nM
AAAAGACAUGAGGAUCACCCAUGUAAAAACAUAGGAGGAUAUGUUUGGAAACUAGACUGAACAGAAGGCCUUUGUC | 22.9 nM | 17 nM | – | –
AAAAGACAUGAGGAUCACCCAUGUAAAAACAUGAGAGGAUAUCAUCUGACUUCGGUCAGAUGAGAAGGCUCAUGUC | 48.7 nM | 26.9 nM | – | –

Sequence | apparent Kd [1] | apparent Kd [2] | apparent Kd [3] | apparent Kd [4]
AAAAGACAUGAGGAUCACCCAUGUAAAGACGUAGGAGGAUAUGUCUUGAAAAAAGACUUGACAGAAGGCCUGUGUC | 26.4 nM | 19 nM | – | –
AAAAGGUCAGGAUAUACAAAAAAAAAAAAAAAAAAAAAAAAGUAGAAGGGACAUGAGGAUCACCCAUGUGAAAA | – | – | 86.1 nM | 74 nM
AAAAGGUGAGGAUAUACAUGAGGAUCACCCAUGUAGAAAGGAAGUGUAAAAAAAAAGUGUAGAAGGCAUCAUGA | – | – | 58.7 nM | 60.6 nM
AAAAGUCGAGGAUAUGCAAAAUGAUUGCGAAAGCAAUCAAAACAUGAGGAUCACCCAUGUAGAAGGCGACAAAA | – | – | 21.3 nM | 13.9 nM
AAAAUAUAAAGAGAGGAUAUCCAAAGAACCACAUGAGGAUCACCCAUGUAAAGAAAGAAUAAGUGGGAGAAGGCUCAAAUAAUAA | 187 nM | 29.2 nM | – | –
AAAAUCAAUUGAGGAUAUUCAUACACUACAUACGGAGAAGGCAAACAAUCAUGAGGACAUGAGGAUCACCCAUGUUGUGACCAU | 22.3 nM | 16.3 nM | – | –
AAAAUCUAUAGAGGAUAUCCAUACACUGCAUACGGAGAAGGCUAACAAUCAUGAGGACAUGAGGAUCACCCAUGUUGUGACCAU | 19.9 nM | 13.6 nM | – | –
AAAAUGUGAGGAUAUCAGGUGUGCUAGAGAACUGGUACAUCUGAGAAGGCACAUGAGGAUCACCCAUGUUCUUC | – | – | 34.6 nM | 156 nM
AAACAAACAACGCAGGAUAUGCAAAAACCCACAUGAGGAUCACCCAUGUCCCAACAACAAACAAAGCAGAAGGGCGAACAAACAAA | 105 nM | 55.4 nM | – | –
AAACAAGCAGGGAUGCUUCGCAGGGAGGAUAUCUGACUGGGCGGACAUGAGGAUCACCCAUGUACAGAGAAGGCCCAAAGCACC | – | – | 620 nM | 32 nM
AAACACGAUCGAGGAUAUCAUGCUUACGUCCCGGAUCCAUAAACAUGAGGAUCACCCAUGUGAUAUGAGAAGGCGAUAGUCAUA | – | – | 19.5 nM | 26.9 nM
AAACACGGACAUGAGGAUCACCCAUGUGGCGAAAGCCUUGGGAGAAGGCCGAUUGCAAAGCAAUCGGAGGAUAUUCGUACCGUG | 237 nM | 13.8 nM | – | –
AAACAGGAAGGAUAUACAUUAUCGGAUCUUCUGGCAAUGCCACAUGAGGAUCACCCAUGUAGAAGGUCCAAAUU | – | – | 13.6 nM | 22.9 nM
AAACAGGCAGGAUAUACAUGAGGAUCACCCAUGUGCAUAAACUGGCUGCGUCCGAAUCGUAGAAGGGCCUGCAU | – | – | 502 nM | 126 nM
AAACAGGGAGGAUAUACAUAGAUCCUCUAACCUAAUUGGUCACAUGAGGAUCACCCAUGUAGAAGGCCCUUAGG | – | – | – | 11.3 nM
AAACAGGGAGGAUAUACAUGAGGAUCACCCAUGUUCGAGCGUCCUUGAACUACCUCAGGUAGAAGGCCCUAAUU | – | – | 372 nM | 112 nM
AAACAUGUCCGAGGAUAUCUGAGAUCAUUUUCAAGAGAAGGCGGACAUGAGGAUCACCCAUGUCUCUCCUCAUCAACUCCACAU | – | – | 7.47 nM | 39.1 nM
AAACAUGUCCGAGGAUAUCUGGAAACACUUUCAAGAGAAGGCGGACAUGAGGAUCACCCAUGUCUCUCCUCAUCAACUACAAAU | – | – | 8.71 nM | 49.3 nM
AAACAUGUCCGAGGAUAUCUGGAAACAUUUCCAAGAGAAGGCGGACAUGAGGAUCACCCAUGUCUCUCCUCAUCAAAUCCAAGA | – | – | 8 nM | 77.4 nM

Sequence | apparent Kd [1] | apparent Kd [2] | apparent Kd [3] | apparent Kd [4]
AAACAUGUCCGAGGAUAUCUGGAAACAUUUUCAAGAGAAGGCGGACAUGAGGAUCACCCAUGUCUCUCCUCAUCAAAUCCAAGU | – | – | 21.4 nM | 148 nM
AAACCACAUGAGGAUCACCCAUGUGAUAAAAGCAUAGGAUAUCUGGAUGUGAGAGGCGGCAGAGAAGGAUGCACGC | 61.5 nM | 53.9 nM | – | –
AAACCUAUAGGAUAUACAUGAGGAUCACCCAUGUUGCGAUUUUUUAGGUAACAGAUCCGUAGAAGGGUAGGUCA | – | – | 36.4 nM | 66.6 nM
AAACGCCAACAUGAGGAUCACCCAUGUUCUAGUUUAGGGUCGCAGGAUAUGACUUCGAAGCUUAGUCAGAAGGGUGAGUCCACA | 13.7 nM | 11.2 nM | – | –
AAACUCAUGCAGAAGGGACAAACGGGUGGGAUCUGCAUGUGCACAUGAGGAUCACCCAUGUGGUGUCAGGAUAUGCUGGGCACG | – | – | 102 nM | 75.2 nM
AAAGAACAUGAGGAUCACCCAUGUGAGGAUAUGCGAAAACCGCUGGCGCACCAGACGGGCAGAAGGCAUAUGGU | – | – | 75.6 nM | 92.5 nM
AAAGACAUGAGGAUCACCCAUGUCGGUAUAACUUAAGCGUCACAGGAUAUGUUACGAAAUUAUGGACAGAAGGGUGAGCUGUGG | 23.8 nM | 9.02 nM | – | –
AAAGCAUACCGAGGAUAUUCAUAUAAUAAAUAAACAUGAGGAUCACCCAUGUGGCGAAAGCCUAGGGAGAAGGCGGAAUGCUAA | 197 nM | 24.6 nM | – | –
AAAGGACGAGGAUAUACAUGAGGAUCACCCAUGUGUAAAACGUAAUAAAAUAACUUAUGUAGAAGGCGUCCAAA | – | – | 30.6 nM | 216 nM
AAAGGUACAGGAUAUGCGUGGAAAAAGUGUAUUCAAAAAAAACAUGAGGAUCACCCAUGUAGAAGGGUACCAAA | – | – | 81 nM | 269 nM
AAAGGUGAUUCAGGAUAUGUGUAGGAGGGCGGCGCAGAAGGGAAUCUAGCCCGACGUCAUACAUGAGGAUCACCCAUGUAUGCC | 28.7 nM | 18.5 nM | – | –
AAAGUGCCGACGAAGGAUAUAGCGGGUGAGACAUGAGGAUCACCCAUGUAUGCAGAACUCAUCCUCUAGAAGGUUGAGACGGCUA | 113 nM | 177 nM | – | –
AAAGUGUAAGGAUAUGCUGCUCGUCACUUGCGUGAUGAGUAGCAGAAGGUACAUGAGGAUCACCCAUGUAAAAA | – | – | 28.8 nM | 38.3 nM
AAAGUGUCAGGAUAUACAUGAGGAUCACCCAUGUAUCUUUUUGAUCGUAGGGUGCACCGUAGAAGGGACACUCC | – | – | 27.4 nM | 37.1 nM
AAAGUGUGAGGAUAUCCUGGGCUGGGCCGGGAGGUUCGGUUGGAGAAGGCACAUGAGGAUCACCCAUGUAACGG | – | – | 62.7 nM | 53.4 nM
AAAUAAAUGACUCAGGAUAUAUCAUAGAAUACAUGAGGAUCACCCAUGUUUUAAUAACAUGUUUGGUAGAAGGGAGUCAAUAAAU | 80.4 nM | 29.3 nM | – | –
AAAUAACCUAGCAAAAUUUCCUCACAUGAGGAUCACCCAUGUAGAAGGCUGUCCUAAAAUAGGACAGAGGAUAUACGUGCUAGG | – | – | 6.82 nM | 107 nM
AAAUAGCAUGAGGAUAUUGGACUGGAUUCAGUACGAGAAGGCAUGACAUGAGGAUCACCCAUGUUUUGUUGGGA | – | – | 51.7 nM | 202 nM

From the EternaBench riboswitch data
